# A selection: hits, their analogues and other compounds. The true share with any hit is near 2.3%.
# ABCB1 inh: ABCB1 efflux pump inhibitors, primary screen, cell-based, multiplex, flow cytometry, ABCG2 counter-screen | ATP-dependent translocase ABCB1 (Homo sapiens), P08183 | inhibition, % at 6.6 µM | actives 0.067% (n = 190,000) | CCRF-Adr cells, JC-1 efflux; in the data active = inhibition above about 40%;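 also: higher value means more JC-1 retained so stronger ABCB1 efflux block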
# MEKK2 WT-MEK5: modulators of MEK5 binding to wildtype MEKK2, primary screen, biochemical, multiplex bead flow cytometry, Alexa488-MEK5 | binding response (% of control), % at 10 µM | AID 1531, 2009 | actives 1.1% (n = 290,000) | Mitogen-activated protein kinase kinase kinase 2 (Homo sapiens), Q9Y2U5 | Alexa488-MEK5 binding to MEKK2 WT; actives lie on both sides; in the data active = binding response below about 67% or above about 130%
# ABCG2 inh: ABCG2 efflux pump inhibitors, primary screen, multiplex with ABCB1, IgMXP3 cells, flow cytometry; Broad substrate specificity ATP-binding cassette transporter ABCG2 (Homo sapiens), Q9UNQ0; JC-1 efflux; inhibition, % at 6.6 µM; actives 0.1% (n = 190,000);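 active = inhibition above 80%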
#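 Incubation: cells with compound and JC-1, 10 min at 25 °C, rotating, no wash / Test system: IgMXP3 (ABCG2) plus far-red-tagged CCRF-Adr (ABCB1) cells / Compound dosing: one concentration, 6.6 µM final / Also added: JC-1 fluorescent substrate / Evaluation: efflux inhibition in percent versus controls / Detection: flow cytometry, 530 nm JC-1 signal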
# MEKK2mut PB1 HTS: MEK5 binding signal on mutant MEKK2 PB1, primary screen, biochemical, multiplex bead flow cytometry, Alexa488-MEK5; Alexa488-MEK5 binding to MEKK2 mutant; percent response, % at 10 µM; actives 0.35% (n = 290,000); AID 1530, 2009; in the data active = percent response above about 24%, passing the limit was not always enough
# MEKK3 PB1 HTS: modulators of MEKK3-MEK5 PB1 binding, primary screen, biochemical, wildtype MEKK3, multiplex bead flow cytometry, Alexa488-MEK5 | Mitogen-activated protein kinase kinase kinase 3 (Homo sapiens), Q99759 | bead-based flow cytometry, Alexa488-MEK5 binding to MEKK3; actives lie on both sides; 0 = blocked by unlabeled MEK5, 100 = vehicle | binding response (% of control), % at 10 µM | actives 1.4% (n = 290,000) | AID 1529, 2009;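 active = binding response more than 3 SD above or below the average of its plate-row segment, actives on both sides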;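 also: Alexa488 bead fluorescence after subtracting the streptavidin-only scavenger bead signal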
# MEKK2wt confirm: modulators of MEK5 binding to wildtype MEKK2, confirmation, biochemical, single concentration, multiplex bead flow cytometry; shares compounds with MEKK3 PB1 HTS; Alexa488-MEK5 binding to MEKK2 WT; actives lie on both sides; binding response (% of control), % at 10 µM; actives 2.4% (n = 5,900); in the data active = binding response below about 16% or above about 210%; inactive = in between
# MEKK2mut confirm: mutant MEKK2 PB1-MEK5 binding signal retest – biochemical, single concentration, multiplex bead flow cytometry, confirmation; actives 2% (n = 5,900); Alexa488-MEK5 binding to MEKK2 mutant; shares compounds with MEKK3 PB1 HTS; percent response, % at 10 µM; AID 1893, 2009; in the data active = percent response mostly above about 71%, no sharp cut-off; inactive = mostly below about 38%;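 also: higher means compound restores mutant binding toward wildtype level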
# MEKK3-MEK5 inh: MEKK3 wild-type PB1 binding to MEK5, inhibitors, confirmation, biochemical, bead multiplex flow cytometry, single concentration, wildtype | shares compounds with MEKK3 PB1 HTS | Alexa488-MEK5 binding to MEKK3; hits give low values | binding response (% of control), % at 10 µM | actives 1.8% (n = 5,900) | AID 1894, 2009;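 active = binding response below 72% of control, or above a set upper limit, though filed actives all read lower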;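 also: lower values mean stronger disruption of MEK5 binding to MEKK3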
# Hits are given with their value; - = inactive; . = no result given; + = active, no number; [ ] = dose if it differs, or a comment.
SMILES,ABCB1 inh,MEKK2 WT-MEK5,ABCG2 inh,MEKK2mut PB1 HTS,MEKK3 PB1 HTS,MEKK2wt confirm,MEKK2mut confirm,MEKK3-MEK5 inh
CN(C)S(=O)(=O)c1ccc(C(=O)NC(=O)CSc2ccccc2)cc1,-,-,-,-,131,-,-,-
CCOC(=O)c1c(-c2ccc(C)cc2)csc1/N=C/N(C)C,-,-,-,-,-,.,.,.
COc1ccc(OC)c(NC(=O)c2cc(S(=O)(=O)N3CCCC3)cn2C)c1,.,-,.,-,-,.,.,.
CC(C)C(C(=O)NC1CCCC1)N(CC1CCCO1)C(=O)CNS(=O)(=O)c1ccc(F)cc1 (configuration not stated),.,-,.,-,-,.,.,.
COCCCNC(=O)CN(CCc1ccccc1)S(=O)(=O)c1ccccc1,-,-,-,-,-,.,.,.
CCOC(=O)c1ccc(-c2ccc(/C=N/NC(=O)CN(c3ccccc3Cl)S(C)(=O)=O)o2)cc1,-,-,-,-,141,-,-,-
CCOC(=O)Cc1c(Sc2ccccc2)c2ccccc2n1C,-,-,-,-,-,.,.,.
CCN1CCN(Cc2ccc(NC(=O)c3ccc(C)c(NC(=O)c4cccc5[nH]ccc45)c3)cc2C(F)(F)F)CC1,.,-,.,74,-,-,-,-
Cc1ccc(C(=O)Nc2ccc(N3CCN(C)CC3)cc2)c(Cl)c1,.,-,.,-,-,.,.,.
CCOc1nc2cnccc2n(CC(=O)Nc2c(C)cccc2CC)c1=O,.,-,.,-,-,.,.,.
C/C(=N\OC(=O)c1c(-c2ccccc2Cl)noc1C)c1ccncc1,-,-,-,-,48[inhibitor],-,-,-
O=C(O)/C=C/c1ccc(S(=O)(=O)Nc2ccc(OCc3ccccc3)cc2)cc1,.,-,.,-,73[inhibitor],-,-,-
CCCCN(C)CCCNC(=O)C1(O)c2ccccc2NC(=O)N1c1ccc(Cl)cc1 (configuration not stated),.,-,.,-,-,.,.,.
O=C(O)c1ccccc1O,-,-,-,-,-,.,.,.
CCCOc1ccc(C2=NNC(c3cccs3)=Nc3ccc(OC)cc32)cc1,-,-,-,-,141,-,-,-
COc1cccc(C2=CC(c3cccc(OC)c3OC(F)F)n3nnnc3N2)c1 (configuration not stated),-,-,-,-,-,.,.,.
CCCNC(=O)c1ccc2c(c1)C1C3CCC(C3)C1C(c1ccccc1)N2 (configuration not stated),-,-,-,-,-,.,.,.
Cc1onc(-c2ccccc2)c1C(=O)NCc1ccc2c(c1)OCO2,-,-6.0[inhibitor],-,-,-,-,-,-
Cn1c(N)c(C(=O)CSc2nnc(-c3ccccc3F)n2C2CC2)c(=O)n(C)c1=O,-,-,-,-,-,.,.,.
Nc1nonc1C(=O)NCCNCc1c(OCc2ccccc2F)ccc2ccccc12,-,164,-,26,-,-,-,-
O=C(Nc1ccc(F)cc1)Nc1ccc(Oc2ncnc3cc(Cl)ccc23)nc1,.,-,.,-,69[inhibitor],-,-,-
O=C(CCSCCC(=O)NCCN1CCOCC1)NCCN1CCOCC1,-,-,-,-,81[inhibitor],-,-,-
CS(=O)(=O)Nc1ccc(C(=O)Nc2ccccc2-c2ccccc2)cc1,.,-,.,-,-,.,.,.
COC(=O)C1=C(O)/C(=C\c2ccc(OCC(=O)Nc3ccc(OC)cc3)cc2)N=C1C,.,-,.,-,-,.,.,.
CC(C)(C)NC(=O)c1ccc2c(c1)C1C3CCC(C3)C1C(c1ccccc1)N2 (configuration not stated),-,-,-,-,198,-,-,-
SMILES,ABCB1 inh,MEKK2 WT-MEK5,ABCG2 inh,MEKK2mut PB1 HTS,MEKK3 PB1 HTS,MEKK2wt confirm,MEKK2mut confirm,MEKK3-MEK5 inh
O=S(=O)(c1cc(Cl)ccc1Cl)n1ccnc1,-,-,-,-,-,.,.,.
COc1cccc(OCc2cc(C(=O)N3CCN(C(C)=O)CC3)no2)c1,.,-,.,-,-,.,.,.
COCCNC(=O)CN(Cc1ccccc1)C(=O)CCC(=O)Nc1nccs1,.,-,.,-,-,.,.,.
O=C(NCc1nc2ncc(Br)cc2[nH]1)c1ccccc1,-,0.0[inhibitor],-,-,0.0[inhibitor],-,-,-
CCOC(=O)NC1(C(F)(F)F)NC(=O)N(C2CCCCC2)C1=O (configuration not stated),-,-4.0[inhibitor],-,-,-,-,-,-
CN(C)S(=O)(=O)c1ccc(NC(=O)C2CC3C=CC2C3)cc1 (configuration not stated),-,9.0[inhibitor],-,-,3.0[inhibitor],-,-,-
CCCCCc1cc(=O)oc2c(C(CCN(CC)CC)c3ccc(OC)cc3)c(OC)cc(OC)c12 (configuration not stated),.,182,.,29,-,-,-,-
O=C(Cn1c(C(F)(F)F)nc2ccccc21)OCC(=O)c1c[nH]c2ccccc12,-,63[inhibitor],-,-,-,-,-,-
CCc1ccc2nc(N(CCCN(C)C)C(=O)c3ccc(C(=O)c4ccccc4)cc3)sc2c1,.,186,.,32,-,-,-,-
O=C(/C=C/c1ccccc1)Nc1cc(S(=O)(=O)N2CCOCC2)ccc1N1CCCC1,-,-,-,-,142,-,-,-
Cc1ccccc1-n1c(SCc2c(C)noc2C)nnc1-c1cccnc1,-,28.0[inhibitor],-,30.0,-,-,-,-
C=CCNC(=O)/C=C/c1cccs1,-,-,-,-,135,-,-,-
CCOCCCNC(=O)c1cc2c(-c3ccc(Cl)cc3)nn(C)c2s1,-,-,-,-,-,.,.,.
CC(=O)c1c(C)[nH]c(C(=O)OCC(=O)Nc2ccc(Cl)c(S(=O)(=O)N(C)C)c2)c1C,.,43[inhibitor],.,-,38[inhibitor],-,-,-
CCOC(=O)CN1C(=O)CC(c2ccc([N+](=O)[O-])cc2)C1=O (configuration not stated),.,-,.,-,-,.,.,.
CCOC(=O)c1sc(NC(=O)c2ccc(S(=O)(=O)N3CCCCC3)cc2)nc1-c1ccccc1,-,-,-,-,135,-,-,-
Cc1cccc(NC(=O)c2ccc3c(Cl)c4c(nc3c2)CCCC4)n1,-,-,-,-,-,.,.,.
N=c1c2c(-c3ccccc3)c(-c3ccccc3)n(Cc3ccco3)c2ncn1CCCn1ccnc1,-,-,-,-,-,.,.,.
O=C(O)Cc1sc(-c2ccc(Cl)cc2)nc1-c1ccccc1,-,-,-,-,123,-,-,-

# Source: PubChem (NMMLSC)
